ChEMBL document CHEMBL3259586, “Localization and interaction of hydroxyflavones with lipid bilayer model membranes: a study using DSC and multinuclear NMR” (Eur J Med Chem, 2014)
Converted amounts (≈) assume the structure as drawn. The source made the active and inactive calls. The rule behind the calls is not given here.

Assays:
[1] = Binding affinity to multilamellar vesicles by NMR titration method
Procedure, shortened: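 NMR titration with drug held at 10 mM and lipid varied 1-10 mM; lipid stock in D2O, drug stock in methanol, both diluted; TSP added as reference; fraction bound derived from chemical shift changes.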

Lipid bilayer [2] = test: Binding affinity to DPPC lipid bilayer assessed as melting temperature at 1:10 drug to DPPC molar ratio by differential scanning calorimetric analysis
Procedure, shortened: (§1)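 DPPC multilamellar vesicles made from chloroform lipid solution, lipid held at 50 mM, drug/lipid molar ratios 1:20 to 1:2; DSC heating scans give pretransition (Tp) and main transition (Tm) temperatures; repeat scans of the same samples.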

K562 = test: Antiproliferative activity against human K562 cells assessed as cell growth at 10^-4 ug/ml after 48 hrs by sulforhodamine B assay relative to control; format: functional; settings: K562, 48 h, read-out: Activity
Procedure, shortened: (§2)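 Sulforhodamine B assay; cells grown in RPMI 1640 with 10% fetal bovine serum and 2 mM L-glutamine; compounds dissolved in DMSO, diluted into culture medium; incubated 48 h under standard conditions; percent growth inhibition calculated.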

Lipid bilayer [3] = test: Binding affinity to unilamellar vesicles of DPPC in D2O at 1:5 drug to lipid molar ratio at 323 K by [13C]-NMR spectroscopic analysis
Procedure, shortened: (§3)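 Lipid held at 100 mM for NMR samples with flavone at 10 to 50 mM; multilamellar vesicles from chloroform-dissolved DPPC; unilamellar vesicles made by sonicating lipid dispersions at 50% duty cycle until optically clear.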

MCF7 = test: Antiproliferative activity against human MCF7 cells assessed as cell growth at 10^-4 ug/ml after 48 hrs by sulforhodamine B assay relative to control; format: functional; settings: MCF7, 48 h, read-out: Activity; procedure, shortened: as §2
Lipid bilayer [4] = test: Binding affinity to DPPC lipid bilayer assessed as melting temperature at 1:20 drug to DPPC molar ratio by differential scanning calorimetric analysis; procedure, shortened: as §1
Lipid bilayer [5] = test: Binding affinity to unilamellar vesicles of DPPC in D2O at 1:5 drug to lipid molar ratio at 323 K by [1H]-NMR spectroscopic analysis; procedure, shortened: as §3
[6] = test system: Radical scavenging activity; test: Antioxidant activity assessed as DPPH radical scavenging activity after 30 mins; format: functional
Procedure, shortened: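 Test compounds at varied concentrations added to methanolic DPPH with 0.1 M Tris-HCl buffer; absorbance read at 517 nm after 30 min incubation; IC50 read graphically from dose-response curves; at least three experiments.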

Lipid bilayer [7] = test: Binding affinity to DPPC lipid bilayer assessed as melting temperature at 1:2 drug to DPPC molar ratio by differential scanning calorimetric analysis; procedure, shortened: as §1
Lipid bilayer [8] = test: Binding affinity to DPPC lipid bilayer assessed as decrease in melting temperature by differential scanning calorimetric analysis; procedure, shortened: as §1
[9] = Binding affinity to multilamellar vesicles of DPPC assessed as increase in chemical shift anisotropy at 323 K by [31P]-NMR spectroscopic analysis; procedure, shortened: as §3
Lipid bilayer [10] = test: Binding affinity to DPPC lipid bilayer assessed as pre-transition temperature at 1:20 drug to DPPC molar ratio by differential scanning calorimetric analysis; procedure, shortened: as §1
HepG2 = test: Antiproliferative activity against human HepG2 cells assessed as cell growth at 10^-4 ug/ml after 48 hrs by sulforhodamine B assay relative to control; format: functional; settings: HepG2, 48 h, read-out: Activity; procedure, shortened: as §2
Lipid bilayer [11] = test: Binding affinity to DPPC lipid bilayer assessed as pre-transition temperature at 1:10 drug to DPPC molar ratio by differential scanning calorimetric analysis; procedure, shortened: as §1
Lipid bilayer [12] = test: Binding affinity to DPPC lipid bilayer assessed as melting temperature at 1:5 drug to DPPC molar ratio by differential scanning calorimetric analysis; procedure, shortened: as §1
[13] = Binding affinity to multilamellar vesicles after 2 hrs by centrifugation method
Lipid bilayer [14] = test: Binding affinity to DPPC lipid bilayer assessed as pre-transition temperature at 1:5 drug to DPPC molar ratio by differential scanning calorimetric analysis; procedure, shortened: as §1
Lipid bilayer [15] = test: Binding affinity to DPPC lipid bilayer assessed as pre-transition temperature at 1:2 drug to DPPC molar ratio by differential scanning calorimetric analysis; procedure, shortened: as §1
[16] = Binding affinity to multilamellar vesicles of DPPC at 1:10 to 1:2 drug to lipid molar ratio at 323 K by [31P]-NMR spectroscopic analysis; procedure, shortened: as §3
Lipid bilayer [17] = test: Binding affinity to unilamellar vesicles of DPPC in D2O at 1:5 drug to lipid molar ratio at 323 K by 2D-NOESY spectroscopic analysis; procedure, shortened: as §3
[18] = Binding affinity to multilamellar vesicles at 100 uM after 2 hrs by centrifugation method relative to control

| Kapp [1] | Tm (Lipid bilayer [2]) | Activity (Lipid bilayer [3]) | Tm (Lipid bilayer [4]) | Activity (Lipid bilayer [5]) | IC50 [6] | Tm (Lipid bilayer [7]) | Activity (Lipid bilayer [8]) | Activity [9] | T (Lipid bilayer [10]) | T (Lipid bilayer [11]) | Tm (Lipid bilayer [12]) | Kapp [13] | T (Lipid bilayer [14]) | T (Lipid bilayer [15]) | Activity [16] | Compound | growth at 0.0001 µg/mL (K562) | growth at 0.0001 µg/mL (MCF7) | growth at 0.0001 µg/mL (HepG2) | Activity (Lipid bilayer [17]) | also measured |
| --- | --- | --- | --- | --- | --- | --- | --- | --- | --- | --- | --- | --- | --- | --- | --- | --- | --- | --- | --- | --- | --- |
| 229 M⁻¹ | 40.7 °C | Active | 41.1 °C | Active | 23.8 µg/mL (≈ 99.9 µM) | 39.6 °C | Dose-dependent effect | Dose-dependent effect | 32.3 °C | 32 °C | 40.6 °C | 313 M⁻¹ | 32 °C | 30.3 °C | – | O=c1cc(-c2ccccc2)oc2cccc(O)c12 [5-HYDROXYFLAVONE] | 26.7% | 28.6% | 88.8% | – | – |
| 572 M⁻¹ | 37.3 °C | Active | 37.4 °C | Active | 22.1 µg/mL (≈ 92.8 µM) | 36.9 °C | Dose-dependent effect | – | – | – | 37.1 °C | 800 M⁻¹ | – | – | Active | O=c1cc(-c2ccccc2)oc2ccc(O)cc12 [6-HYDROXYFLAVONE] | 13.3% | 28.8% | 82.8% | Active | – |
| 532 M⁻¹ | 39.8 °C | Active | 40.6 °C | Active | 20.4 µg/mL (≈ 80.2 µM) | 40.1 °C | Dose-dependent effect | – | 31 °C | 30.4 °C | 39.9 °C | 759 M⁻¹ | 30.5 °C | 31.6 °C | Active | O=c1cc(-c2ccccc2)oc2cc(O)cc(O)c12 [CHRYSIN] | 38.3% | 25.9% | 76.7% | – | – |
| 1820 M⁻¹ | 36.7 °C | Active | 37.2 °C | Active | > 100 µg/mL | 36.3 °C | Dose-dependent effect | – | – | – | 36.4 °C | 19600 M⁻¹ | – | – | Active | O=c1cc(-c2ccccc2)oc2ccccc12 [FLAVONE] | 56.8% | 50.3% | -7.6% | – | Activity [18]: 80% |
| 215 M⁻¹ | 39.7 °C | Active | 40.4 °C | Active | 18.2 µg/mL (≈ 67.3 µM) | 40.9 °C | Dose-dependent effect | – | 32.1 °C | 30.2 °C | 40.6 °C | 252 M⁻¹ | 32.9 °C | 33.8 °C | Active | O=c1cc(-c2ccccc2)oc2cc(O)c(O)c(O)c12 [BAICALEIN] | 16.7% | -8.9% | 70.6% | Active | – |
| 311 M⁻¹ | 40.5 °C | Active | 40.7 °C | Active | 24.2 µg/mL (≈ 102 µM) | 39.8 °C | Dose-dependent effect | Dose-dependent effect | 31.9 °C | 31.8 °C | 40.4 °C | 450 M⁻¹ | – | 27.4 °C | – | O=c1cc(-c2ccccc2)oc2cc(O)ccc12 [7-HYDROXYFLAVONE] | 22.3% | 26.6% | 98.8% | – | – |
